Experimental data taken from ChEMBL document CHEMBL1144876, “Benzodiazepines as potent and selective bradykinin B1 antagonists” (J Med Chem, 2003).
pIC50, pKi: −log10 of the molar value.

How the values were obtained:
B1 bradykinin receptor [1] = molecular target: T1, B1 bradykinin receptor (Homo sapiens, UniProt P46663); assay: Inhibition of human bradykinin B1 receptor
T1 sequence (P46663 whole entry): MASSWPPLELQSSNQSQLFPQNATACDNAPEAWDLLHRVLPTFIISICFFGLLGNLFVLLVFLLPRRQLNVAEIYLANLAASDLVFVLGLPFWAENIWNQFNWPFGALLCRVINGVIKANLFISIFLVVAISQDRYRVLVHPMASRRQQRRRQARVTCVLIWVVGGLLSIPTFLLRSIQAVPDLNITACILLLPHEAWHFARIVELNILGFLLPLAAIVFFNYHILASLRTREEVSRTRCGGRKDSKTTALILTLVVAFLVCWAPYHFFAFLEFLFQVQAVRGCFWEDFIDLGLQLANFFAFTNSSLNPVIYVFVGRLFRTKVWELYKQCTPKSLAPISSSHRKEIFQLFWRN

B1 bradykinin receptor [2] = molecular target: T1, B1 bradykinin receptor; assay: Compound was tested for inhibition against human bradykinin B1 receptor using FLIPR assay
B1 bradykinin receptor [3] = molecular target: T2, B1 bradykinin receptor (Rattus norvegicus, UniProt P97583); assay: Compound was tested for inhibition against rat Bradykinin receptor B1
T2 sequence (P97583 whole entry): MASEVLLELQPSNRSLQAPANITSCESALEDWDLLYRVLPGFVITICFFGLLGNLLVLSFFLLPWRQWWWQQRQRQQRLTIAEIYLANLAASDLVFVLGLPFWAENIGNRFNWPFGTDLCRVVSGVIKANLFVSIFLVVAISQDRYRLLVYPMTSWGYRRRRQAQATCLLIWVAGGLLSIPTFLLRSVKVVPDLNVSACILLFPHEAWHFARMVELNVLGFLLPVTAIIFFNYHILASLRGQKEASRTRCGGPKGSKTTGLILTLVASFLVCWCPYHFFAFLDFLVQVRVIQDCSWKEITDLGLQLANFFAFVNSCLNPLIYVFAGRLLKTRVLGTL
Summary of the method: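 Radioligand binding using the appropriate radioligand on CHO cells stably expressing rat bradykinin B1 receptor; Ki (nM) determined radiometrically; interassay variability about 10%.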

[4] = Oral bioavailability in rat; format: ADME, organism-based; conditions: in vivo
[5] = Half life after intravenous administration in rat; format: ADME, organism-based; conditions: in vivo
B1 bradykinin receptor [6] = molecular target: T2, B1 bradykinin receptor; assay: Compound was tested for inhibition against rat Bradykinin receptor B1 using FLIPR assay

Row | SMILES | pKi (B1 bradykinin receptor [1]) | pIC50 (B1 bradykinin receptor [2]) | pKi (B1 bradykinin receptor [3]) | bioavailability [4] | half-life [5] | pIC50 (B1 bradykinin receptor [6])
1 | CCCN1C(=O)C(NC(=O)Nc2ccc(N3CCN(c4ccccn4)CC3)cc2)N=C(C2CCCCC2)c2ccccc21 (configuration not stated) | 7.01 |  |  |  |  | 
2 | CCCN1C(=O)[C@@H](NC(=O)Nc2ccc(N3CCC(N4CCCCC4)CC3)cc2)N=C(C2CCCCC2)c2ccccc21 | 5.99 | 5.66 |  |  |  | 
3 | CCCN1C(=O)C(NC(=O)Nc2ccc(N3CCC(c4ccncc4)CC3)cc2)N=C(CCc2ccccc2)c2ccccc21 (configuration not stated) | 7.26 |  |  |  |  | 
4 | CCCN1C(=O)C(NC(=O)Nc2ccc(N3CCN(c4cccnc4)CC3)cc2)N=C(C2CCCCC2)c2ccccc21 (configuration not stated) | 7.07 |  |  |  |  | 
5 | CCCN1C(=O)[C@H](NC(=O)Nc2ccc(N3CCN(c4ccncc4)CC3)cc2)N=C(CCc2ccccc2)c2ccccc21 |  |  | 9.04 | 3.4% | 2.7 h | 8.55
6 | CCCN1C(=O)[C@H](NC(=O)Nc2ccc(N3CCC(N4CCCCC4)CC3)cc2)N=C(C2CCCCC2)c2ccccc21 | 8.24 | 7.61 | 7.74 | 10% | 3.2 h | 7.23
7 | CCCN1C(=O)C(NC(=O)Nc2ccc(N3CCN(c4ccccc4)CC3)cc2)N=C(C2CCCCC2)c2ccccc21 (configuration not stated) | < 5.00 |  |  |  |  | 
8 | CCCN1C(=O)[C@H](NC(=O)Nc2ccc(N3CCN(c4ccncc4)CC3)cc2)N=C(C2CCCCC2)c2ccccc21 | 8.88 | 8.10 |  | 2.5% | 2.3 h | 7.62
9 | CCCN1C(=O)[C@H](NC(=O)Nc2ccc(N3CCC(N4CCCCC4)CC3)cc2)N=C(c2ccc(C)cc2)c2ccccc21 | 7.87 | 7.19 | 7.77 | 32% | 4.3 h | 7.57

Second part, led by results:

Row | pKi (B1 bradykinin receptor [1]) | SMILES | pIC50 (B1 bradykinin receptor [2]) | pKi (B1 bradykinin receptor [3]) | bioavailability [4] | half-life [5] | pIC50 (B1 bradykinin receptor [6])
10 | < 5.00 | CCCN1C(=O)C(NC(=O)Nc2ccc(N3CCCCC3)cc2)N=C(C2CCCCC2)c2ccccc21 (configuration not stated) |  |  |  |  | 
11 | 6.85 | O=C(CCCN1C(=O)CN=C(C2CCCCC2)c2ccccc21)Nc1ccc(N2CCC(N3CCCCC3)CC2)cc1 |  |  |  |  | 
12 | 7.55 | CCCN1C(=O)C(NC(=O)Nc2ccc(N3CCC(N(C)C)CC3)cc2)N=C(C2CCCCC2)c2ccccc21 (configuration not stated) | 6.79 |  |  |  | 
13 | 8.86 | CCCN1C(=O)[C@H](NC(=O)Nc2ccc(N3CCC(N4CCCCC4)CC3)cc2)N=C(CCc2ccccc2)c2ccccc21 | 8.32 | 8.71 | 4.9% | 2.4 h | 8.14
